In BindingDB's records for doi:10.1021/acs.jmedchem.8b01912 (Monash University, 2019):

Target: T1, fMet-Leu-Phe receptor (Homo sapiens, UniProt P21462)
T1 sequence (P21462 whole entry): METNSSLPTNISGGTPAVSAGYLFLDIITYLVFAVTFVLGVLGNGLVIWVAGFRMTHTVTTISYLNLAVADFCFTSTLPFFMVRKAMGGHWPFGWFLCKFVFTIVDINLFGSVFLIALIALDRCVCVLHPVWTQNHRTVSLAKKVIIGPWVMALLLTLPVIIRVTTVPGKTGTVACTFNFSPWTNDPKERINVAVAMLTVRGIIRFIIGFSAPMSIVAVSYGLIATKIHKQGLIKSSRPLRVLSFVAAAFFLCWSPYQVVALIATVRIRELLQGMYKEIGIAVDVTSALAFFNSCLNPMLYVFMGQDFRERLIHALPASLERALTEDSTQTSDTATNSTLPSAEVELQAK
Test: Biased agonist activity at human FPR1 expressed in FlpIn-CHO cells assessed as intracellular calcium mobilization by Fluo-4-AM dye based fluorescence assay
Outline: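 Agonist transduction coefficients (Log(τ/KA)) for each signaling output estimated with an extension of the Black-Leff operational model. Values normalized to a reference ligand and to Ca2+ mobilization as reference pathway, giving ΔLog(τ/KA) and Log(bias factors). Data are mean ± SEM of 4 independent experiments, each performed in duplicate.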

CCCCC(C(=O)Nc1ccc(Cl)cc1)n1nc(C)cc(Cc2ccccc2OC)c1=O (stereo unspecified)
EC50: 891 nM
